Results taken from ChEMBL document CHEMBL1139003, “Novel endotoxin-sequestering compounds with terephthalaldehyde-bis-guanylhydrazone scaffolds” (Bioorg Med Chem Lett, 2006).

How the values were obtained:
J774.A1 = experiment: Inhibition of LPS-induced production of nitric oxide in murine J774.A1 cells; assay type: functional, cell-based, Mus musculus
Outline: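 Murine J774 cells grown in medium containing fetal bovine serum are stimulated with LPS. Nitric oxide production is read as nitrite. IC50 is the concentration giving 50% inhibition of NO.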

Lipopolysaccharide (LPS) = experiment: Binding affinity to lipid A moiety of LPS present in Gram negative bacteria by fluorescent probe method; assay type: functional
Outline: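 Homogeneous, automated fluorescence displacement assay run in aqueous buffer. A fluorescent probe is bound to LPS and test ligand displaces it. ED50 is the ligand concentration that displaces 50% of the bound probe and is taken as relative binding affinity.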

Mus musculus [1] = species: Mus musculus; experiment: Decrease in lethality in D-galactosamine-sensitized mice challenged with LPS at 200 ng/mouse
Mus musculus [2] = species: Mus musculus; experiment: Decrease in lethality in D-galactosamine-sensitized mice challenged with LPS at 200 ng/mouse; assay type: functional, organism-based
Outline: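 Mice primed with D-galactosamine receive graded doses of test compound and are challenged with a supralethal LPS dose of 200 ng/mouse. The endpoint is lethality.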

Row | Molecule | IC50 (J774.A1; j774.a1) | ED50 (Lipopolysaccharide (LPS)) | IC50 (J774.A1; Mus musculus, J774.A1) | Activity (Mus musculus [1]) | Activity (Mus musculus [2])
1 | POLYMYXIN B [listing 1 of 2 here] | 0.98 µM | – | – | – | –
2 | N=C(N)N/N=C/c1ccc(/C=N/NC(=N)N)c(O)c1O | – | 43.7 µM | 26.4 µM | – | –
3 | N=C(N)N/N=C/c1ccc(/C=N/NC(=N)N)cc1 | – | 34.6 µM | 24.4 µM | – | –
4 | CCCCCCCCCCCCCCOc1c(/C=N/N=C(N)N)ccc(/C=N/N=C(N)N)c1OCCCCCCCCCCCCCC | – | > 500 µM | 14.9 µM | – | –
5 | CCCOc1c(/C=N/N=C(N)N)ccc(/C=N/N=C(N)N)c1OCCC | – | 12.7 µM | 8.38 µM | – | –
6 | POLYMYXIN B [listing 2 of 2 here] | – | 1.67 µM | – | – | –
7 | COc1c(/C=N/N=C(N)N)ccc(/C=N/NC(=N)N)c1OC | – | 42.3 µM | 28 µM | – | –
8 | C=CCOc1c(/C=N/NC(=N)N)ccc(/C=N/NC(=N)N)c1OCC=C | – | 29.9 µM | 9.64 µM | – | –

Continued by falling IC50 (J774.A1; Mus musculus, J774.A1), values first:

Row | IC50 (J774.A1; j774.a1) | ED50 (Lipopolysaccharide (LPS)) | IC50 (J774.A1; Mus musculus, J774.A1) | Molecule | Activity (Mus musculus [1]) | Activity (Mus musculus [2])
9 | – | 13.2 µM | 4.67 µM | CCCCCCOc1c(/C=N/N=C(N)N)ccc(/C=N/NC(=N)N)c1OCCCCCC | – | –
10 | – | 22.8 µM | 4.56 µM | CCOc1c(/C=N/N=C(N)N)ccc(/C=N/N=C(N)N)c1OCC | – | –
11 | – | 9.44 µM | 4.15 µM | CCCCOc1c(/C=N/N=C(N)N)ccc(/C=N/NC(=N)N)c1OCCCC | – | –
12 | – | 7.82 µM | 3.54 µM | CCCCCOc1c(/C=N/N=C(N)N)ccc(/C=N/N=C(N)N)c1OCCCCC | – | –
13 | – | 39.5 µM | 3.45 µM | CCCCCCCCOc1c(/C=N/N=C(N)N)ccc(/C=N/N=C(N)N)c1OCCCCCCCC | Dose-dependent effect | Dose-dependent effect
